Results reported in PMC7127808 (Biochimie, 2017).

Experiments:
[1] = biological target: porcine kidney cortex glutamyl aminopeptidase (porcine aminopeptidase A; pAPA) (Sus scrofa, UniProt Q95334); experiment: Porcine aminopeptidase A; format: biochemical; settings: read-out: IC50 vs pAPA; dose-response, L-Glu-pNA
In short: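 Microsomes from porcine kidney cortex, prepared as for placental APN, used at 1 mg/mL in 50 mM Tris-HCl pH 8, 0.1% Triton X100, 1 mM CaCl2. Substrate L-Glu-pNA at or below one KM. p-Nitroaniline release read at 405 nm every 15 s for 5 min, 37 °C. Test compounds came from 10 mM DMSO stocks diluted in buffer. IC50 came from nonlinear regression of dose-response data.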

[2] = biological target: Human placental aminopeptidase N (hAPN) (Homo sapiens, UniProt P15144); experiment: Human placental aminopeptidase N; format: biochemical; settings: read-out: IC50 vs hAPN; 30 min pre-incubation; substrate at KM; n = 4
Sequence of Human placental aminopeptidase N (hAPN) (P15144 whole entry): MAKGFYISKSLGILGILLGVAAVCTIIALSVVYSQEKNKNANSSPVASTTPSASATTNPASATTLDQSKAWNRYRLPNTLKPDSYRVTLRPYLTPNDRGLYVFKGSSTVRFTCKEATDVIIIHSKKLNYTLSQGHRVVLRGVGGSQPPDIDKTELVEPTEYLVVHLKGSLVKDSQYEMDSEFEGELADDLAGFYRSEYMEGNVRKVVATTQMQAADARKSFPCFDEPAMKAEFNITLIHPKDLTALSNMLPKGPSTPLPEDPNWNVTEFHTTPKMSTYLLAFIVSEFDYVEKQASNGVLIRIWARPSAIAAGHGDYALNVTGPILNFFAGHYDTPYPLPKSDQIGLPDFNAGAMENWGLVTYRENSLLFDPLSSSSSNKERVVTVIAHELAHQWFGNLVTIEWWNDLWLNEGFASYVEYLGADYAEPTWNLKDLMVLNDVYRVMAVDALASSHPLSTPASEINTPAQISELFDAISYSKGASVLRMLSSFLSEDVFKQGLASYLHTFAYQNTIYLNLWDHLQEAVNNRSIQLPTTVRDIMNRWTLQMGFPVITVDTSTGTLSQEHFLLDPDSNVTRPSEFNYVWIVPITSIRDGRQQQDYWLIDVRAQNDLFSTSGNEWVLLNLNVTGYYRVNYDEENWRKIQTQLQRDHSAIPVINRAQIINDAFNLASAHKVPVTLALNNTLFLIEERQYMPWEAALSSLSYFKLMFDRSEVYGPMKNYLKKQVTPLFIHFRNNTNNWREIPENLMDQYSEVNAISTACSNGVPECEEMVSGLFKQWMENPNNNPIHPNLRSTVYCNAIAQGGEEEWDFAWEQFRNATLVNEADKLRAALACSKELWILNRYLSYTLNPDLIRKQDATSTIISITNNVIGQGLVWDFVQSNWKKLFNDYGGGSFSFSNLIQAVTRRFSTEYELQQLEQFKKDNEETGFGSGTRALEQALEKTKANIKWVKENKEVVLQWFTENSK

rat APN activity = biological target: T1, rat APN activity (Rattus norvegicus, UniProt P15684); experiment: In vivo effects of inhibitors on APN activity in rat organs; settings: for blood-brain barrier crossing: inferred from inhibition of APN activity in the brain of rats
T1 sequence (P15684 1-965): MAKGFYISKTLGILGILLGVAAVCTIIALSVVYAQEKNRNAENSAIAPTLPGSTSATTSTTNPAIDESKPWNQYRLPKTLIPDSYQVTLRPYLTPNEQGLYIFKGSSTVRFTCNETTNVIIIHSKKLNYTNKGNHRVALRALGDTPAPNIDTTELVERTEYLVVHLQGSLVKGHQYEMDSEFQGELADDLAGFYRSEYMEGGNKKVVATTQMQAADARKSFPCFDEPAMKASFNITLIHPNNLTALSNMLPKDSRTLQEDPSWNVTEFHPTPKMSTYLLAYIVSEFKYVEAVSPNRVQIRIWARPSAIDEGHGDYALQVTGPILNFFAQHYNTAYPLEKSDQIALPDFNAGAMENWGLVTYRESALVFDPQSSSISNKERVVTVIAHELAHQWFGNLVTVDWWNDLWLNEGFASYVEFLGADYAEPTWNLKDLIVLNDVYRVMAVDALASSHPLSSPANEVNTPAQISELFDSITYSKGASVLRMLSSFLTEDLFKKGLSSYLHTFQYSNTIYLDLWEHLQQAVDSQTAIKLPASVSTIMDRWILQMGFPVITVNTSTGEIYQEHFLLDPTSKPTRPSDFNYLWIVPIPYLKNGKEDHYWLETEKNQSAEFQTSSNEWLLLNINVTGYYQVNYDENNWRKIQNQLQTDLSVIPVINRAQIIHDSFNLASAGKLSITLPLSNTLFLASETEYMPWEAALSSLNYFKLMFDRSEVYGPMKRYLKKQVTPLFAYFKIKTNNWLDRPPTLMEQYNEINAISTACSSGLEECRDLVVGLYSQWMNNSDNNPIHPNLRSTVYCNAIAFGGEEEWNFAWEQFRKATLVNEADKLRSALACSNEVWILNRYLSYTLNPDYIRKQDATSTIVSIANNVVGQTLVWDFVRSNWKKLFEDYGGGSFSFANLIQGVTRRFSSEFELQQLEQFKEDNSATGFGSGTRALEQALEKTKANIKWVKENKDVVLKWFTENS
In short: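 Wistar rats (80–100 days, 260–300 g) got one intraperitoneal injection of inhibitor, 3 μg/g body weight in 100 μL 0.9% saline, or saline alone (n = 6 per group). Decapitation 1 h later; organs frozen, stored at −70 °C. NaCl-washed membranes from 10% (w/v) homogenates in 50 mM Tris-HCl pH 8. APN kinetic assay as for porcine APN, 30 min. Mean ± SD; ANOVA, Tukey-Kramer.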

Wistar rats = experiment: Mortality and spontaneous behavior after intraperitoneal injection; format: in vivo; settings: 3 μg/g b.w. intraperitoneal, compared to the vehicle group (not shown)
[3] = biological target: T2, Porcine kidney APN (pAPN) (Sus scrofa, UniProt P15145); experiment: Porcine kidney APN; format: biochemical; settings: for Inhibition Type: Table 1, hAPN and pAPN, Lineweaver-Burk diagnosis (hAPN data not shown); for α (pAPN): factor between αKi and Ki vs pAPN; for IC50: read-out: IC50 vs pAPN, 30 min pre-incubation, substrate at KM, n = 4
T2 sequence (P15145 1-963): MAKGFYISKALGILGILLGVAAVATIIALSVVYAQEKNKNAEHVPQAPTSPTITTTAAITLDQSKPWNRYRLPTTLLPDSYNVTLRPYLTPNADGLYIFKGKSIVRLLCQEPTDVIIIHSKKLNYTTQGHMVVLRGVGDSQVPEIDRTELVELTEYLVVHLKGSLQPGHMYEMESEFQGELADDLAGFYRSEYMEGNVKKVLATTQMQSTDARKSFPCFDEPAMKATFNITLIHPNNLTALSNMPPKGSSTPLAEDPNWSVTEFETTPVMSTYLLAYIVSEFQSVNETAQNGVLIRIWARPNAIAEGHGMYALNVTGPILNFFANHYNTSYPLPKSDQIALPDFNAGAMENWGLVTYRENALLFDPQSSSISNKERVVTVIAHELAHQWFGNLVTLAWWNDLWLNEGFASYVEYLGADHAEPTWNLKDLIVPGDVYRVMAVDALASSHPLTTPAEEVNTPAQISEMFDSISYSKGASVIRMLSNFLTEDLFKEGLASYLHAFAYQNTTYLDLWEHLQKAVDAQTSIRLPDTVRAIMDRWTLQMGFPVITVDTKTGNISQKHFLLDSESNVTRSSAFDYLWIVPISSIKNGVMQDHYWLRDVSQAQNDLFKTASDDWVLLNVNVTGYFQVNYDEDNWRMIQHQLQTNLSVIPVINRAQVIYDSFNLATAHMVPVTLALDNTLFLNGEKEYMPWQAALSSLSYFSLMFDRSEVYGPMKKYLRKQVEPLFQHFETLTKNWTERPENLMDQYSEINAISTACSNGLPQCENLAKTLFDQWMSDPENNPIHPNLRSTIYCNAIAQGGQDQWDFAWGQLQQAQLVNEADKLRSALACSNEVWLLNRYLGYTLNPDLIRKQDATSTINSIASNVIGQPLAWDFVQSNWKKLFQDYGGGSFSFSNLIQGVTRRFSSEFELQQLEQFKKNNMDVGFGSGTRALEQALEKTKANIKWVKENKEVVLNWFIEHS

[4] = rat, 3 μg/g b.w. intraperitoneal, 60 min, vs saline injected animals

Sequence of porcine kidney cortex glutamyl aminopeptidase (porcine aminopeptidase A; pAPA) (Q95334 whole entry): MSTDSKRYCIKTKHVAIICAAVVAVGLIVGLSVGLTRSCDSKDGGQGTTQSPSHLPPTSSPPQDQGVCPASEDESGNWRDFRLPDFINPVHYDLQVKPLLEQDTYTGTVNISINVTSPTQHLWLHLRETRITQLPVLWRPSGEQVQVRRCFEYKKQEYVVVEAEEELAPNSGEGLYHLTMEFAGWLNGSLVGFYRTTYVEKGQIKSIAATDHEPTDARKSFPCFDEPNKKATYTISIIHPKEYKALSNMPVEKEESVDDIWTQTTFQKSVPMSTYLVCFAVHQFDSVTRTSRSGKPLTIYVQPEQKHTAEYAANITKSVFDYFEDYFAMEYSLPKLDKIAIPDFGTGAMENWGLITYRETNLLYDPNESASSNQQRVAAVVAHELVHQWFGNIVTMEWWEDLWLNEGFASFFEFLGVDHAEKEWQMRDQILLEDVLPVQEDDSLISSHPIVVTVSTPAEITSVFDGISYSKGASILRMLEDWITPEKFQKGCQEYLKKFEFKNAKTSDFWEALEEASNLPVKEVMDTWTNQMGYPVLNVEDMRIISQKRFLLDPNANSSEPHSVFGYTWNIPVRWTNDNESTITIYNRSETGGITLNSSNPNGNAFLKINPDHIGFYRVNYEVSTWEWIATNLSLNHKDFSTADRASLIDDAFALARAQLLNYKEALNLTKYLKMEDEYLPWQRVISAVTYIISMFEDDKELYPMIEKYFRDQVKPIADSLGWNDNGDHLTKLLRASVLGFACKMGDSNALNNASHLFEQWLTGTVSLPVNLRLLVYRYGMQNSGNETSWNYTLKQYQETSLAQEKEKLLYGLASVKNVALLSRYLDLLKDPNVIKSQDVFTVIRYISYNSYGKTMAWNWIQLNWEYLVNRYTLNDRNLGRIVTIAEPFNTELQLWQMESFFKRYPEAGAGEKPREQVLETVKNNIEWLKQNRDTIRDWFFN

Structure (SMILES) | IC50 [1] [nM] | IC50 [2] [nM] | blood-brain barrier crossing (rat APN activity) | APN activity in brain (rat APN activity; [4]) | APN activity in kidney (rat APN activity; [4]) | APN activity in liver (rat APN activity; [4]) | mortality or change in rat spontaneous behavior (Wistar rats) | Inhibition Type [3] | α (pAPN) [3] | IC50 [3] [nM] | APN activity in pancreas (rat APN activity; [4])
O=C(NNC(=NS(=O)(=O)c1ccc(-n2nc(C(F)(F)F)cc2-c2cccs2)cc1)N1CCCC1)c1ccc(Cl)cc1 [BTB07018, N1-[[2-(4-chlorobenzoyl)hydrazino](tetrahydro-1H-pyrrol-1-yl)methylidene]-4-[5-(2-thienyl)-3-(trifluoromethyl)-1H-pyrazol-1-yl]benzene-1-sulfonamide] | 4740 ± 100 | 2670 ± 110 | crossed the blood-brain barrier | decreased APN activity | decreased APN activity | decreased APN activity | did not induce any mortality or change in rat spontaneous behavior | Non-competitive α > 1 | 1.82 | 2290 ± 100 | 
C(=C1c2ccccc2-c2c1ccc1ccccc21)c1cc2c3c(cccc3c1)-c1ccccc1-2 [BTB11079, 2-(7H-benzo[c]fluoren-7-ylidenmethyl)fluoranthene] | 3880 ± 110 |  |  |  |  |  | did not induce any mortality or change in rat spontaneous behavior | Non-competitive α > 1 | 11.40 | 2950 ± 100 | 
CC(C)C[C@H](NC(=O)[C@@H](O)[C@H](N)Cc1ccccc1)C(=O)O [Bestatin, reference compound] |  |  |  |  |  |  |  | Non-competitive α > 1 | 5.97 |  | 
N#Cc1cc(Cc2ccc3c(ccc4ccccc43)c2C#N)cc2c1ccc1ccccc12 [JFD00064, 2-[(1-cyano-3-phenanthryl)methyl]phenanthrene-1-carbonitrile] | 1820 ± 110 |  | crossed the blood-brain barrier | decreased APN activity | decreased APN activity | decreased APN activity | did not induce any mortality or change in rat spontaneous behavior | Non-competitive α > 1 | 2.69 | 2830 ± 100 | inhibited the APN activity
